Screens (PubChem BioAssay)
In the library only some 2.6% were active in any assay of this set; here they are far more common.
miR-122 sensor = inhibitors of miR-122 in Huh7 cells. Huh7 miR-122 Renilla luciferase sensor, 48 h; neutral wells = 0, positive control = 100. activation (reporter increase), % at 12.5 µM. 340,000 compounds, 0.3% hits. AID 602342;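 active means mean replicate activation score at least 90 and every replicate individually at or above 90; inconclusive means only one of the two criteria met; inactive means neither criterion met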;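 further: higher luciferase means less miR-122 activity so hits act as miR-122 inhibitors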
Ecoli rRNA inh = selective bacterial rRNA inhibition in E. coli; GFP signal change (wild-type ribosome), % (concentration not given with the values); E. coli WT GFP vs humanized-ribosome RFP mutants, fluorescence, 24 h; stronger effect = lower value; DMSO median 0, no signal -100; 350,000 compounds, 1.6% hits;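 active means significant combined selectivity score with lowered wild-type GFP, culture density cut under 30%, mutant RFP and density less affected; inactive means any of these conditions unmet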
Vif inh = blocks HIV Vif function. HEK293T cells, Vif self-association by quenched fluorescence, imaging, 24 h. inhibition, % at 7.49 µM. 340,000 compounds, 0.35% hits; in the data active means inhibition above about 50%, passing the limit was not always enough; inconclusive means no clear call, values can overlap the other calls; inactive means below about 31%
S100A4 inh HTS = S100A4-myosin IIA interaction inhibition | 360,000 compounds, 0.14% hits | P26447 | inhibition, % at 10.7 µM | AID 652163 | S100A4/TAMRA-MyoIIA peptide fluorescence polarization;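 active means mean inhibition of at least 70% across replicates, with every replicate also reaching that level; inconclusive means mean inhibition reaches 70% but some replicates fall short; inactive means mean inhibition below 70%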
Target sequence (P26447 whole entry, looked up): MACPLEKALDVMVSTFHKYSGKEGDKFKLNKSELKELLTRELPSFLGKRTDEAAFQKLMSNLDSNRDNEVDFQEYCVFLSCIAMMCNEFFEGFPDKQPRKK
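Test system: S100A4 monomer protein; Medium: HEPES pH 7.2 with CaCl2, KCl, NaCl, DTT, Triton; Probe or stimulus: TAMRA-labelled myosin IIA heavy-chain peptide probe, 5 nM; Doses: one dose per compound; Times: polarization read 5 min after assay mix addition, stable 5–60 min; Benchmarks: neutral control DMSO, positive control TFP.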
FN deposit inh = fibronectin deposition inhibition. AH1F fibroblasts, Alexa488-fibronectin deposition fluorescence, overnight. inhibition, % at 12.6 µM. 350,000 compounds, 0.086% hits;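 active means mean inhibition across replicates of 30% or more, regardless of how many single replicates reach that level; inconclusive means mean under 30% yet at least half of replicates reach 30%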;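 further: positive control wells lacked labelled fibronectin entirely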
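Assay system: AH1F fibroblasts / Quantity: 10000 cells per well / Medium: DMEM plus 2% serum, read in PBS / Reagent: labelled fibronectin 24 nM / Dosing: single dose, pinned / Times: 1 h cell attachment, overnight exposure to compound and label / Signal: fluorescence, ex 485 nm, em 525 nm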
HIV Env fusion = HIV envelope-mediated fusion inhibition; 360,000 compounds, 1.1% hits; AID 651610; HeLa-JRFL Env/CEM21 cell fusion, luciferase; inhibition, % at 12.3 µM;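 active means mean replicate inhibition score of at least 50 and every replicate individually at or above 50; inconclusive means only one of the two criteria met; inactive means mean below 50 and not all replicates reaching 50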;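 further: 0% = plate neutral controls and 100% = maraviroc near 300 nM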
* hit, by the source's call; ? = inconclusive; nt = not tested or not shown; [ ] = remark or other dose.

SMILES	miR-122 sensor	Ecoli rRNA inh	Vif inh	S100A4 inh HTS	FN deposit inh	HIV Env fusion
COc1cccc(C(=O)NCCN2C(=O)S/C(=C/c3cccs3)C2=O)c1OC	nt	-39*	2	0	-5	-11
c1ccc(C2=NN(c3ccccc3)CC2)cc1	1	0	28	4	-6	-134
CC(=O)N(C)C[C@H]1Oc2ccc(NS(C)(=O)=O)cc2CC(=O)N(C)C[C@@H]1C	nt	1	nt	nt	0	nt
O=C([C@H]1[C@H](CO)[C@H]2Cn3c(ccc(-c4ccncc4)c3=O)[C@H]2N1CCC(F)(F)F)N1CCOCC1	2[16.7 µM]	2	nt	1	nt	nt
COCC(=O)N1[C@H](CO)[C@@H](c2ccccc2)C12CN(C(=O)Cc1ccccn1)C2	nt	12	nt	97*	nt	nt
CC(C)n1cc(/C=C/c2cc[n+](C)cc2)c2ccccc21	-20	79	nt	-18	-96	72*
CNc1cc(NS(=O)(=O)c2ccc(N)cc2)nc(NC)n1	21	-7	53*	1	2	-12
CC=Cc1ccc2n(c1=O)C[C@@H]1[C@@H](CO)[C@H](C(=O)NCC3CCCCC3)N(C(C)=O)[C@H]21 (mixture of isomers)	-4[16.7 µM]	0	nt	-1	nt	nt
O=C(NC1CCCC1)N1CC(=O)N2[C@@H](CO)[C@H](c3ccc(-c4cccnc4)cc3)[C@@H]2C1	nt	-1	nt	-13	nt	nt
Cc1cc(C)c(COCc2cc(/C=N/O)c(C)cc2C)cc1/C=N/O	0	-36*	-6	-5	nt	nt
COc1ccc(-c2nn(-c3ccccc3)cc2C(=O)Nc2cccc(S(=O)(=O)NC3=NCCC3)c2)cc1	81	-6	-8	-2	10	nt
CC(C)C#Cc1cnc2c(c1)C(=O)N([C@H](C)CO)C[C@H](C)[C@@H](CN(C)C(=O)c1cccnc1)O2	2[16.7 µM]	10	nt	55	-7	nt
O=C(C1CCCC1)N1CC(=O)N2[C@H](CO)[C@H](c3ccc(C#CCc4ccccc4)cc3)[C@H]2C1	nt	-1	nt	-12	-17	nt
Cc1cc(C(=O)N2CCc3ccccc32)n(-c2ccccc2)n1	115*	3	nt	-2	3	-9
Cc1ccc(C(=O)Nc2cccc(C(=O)O)c2)cc1	nt	nt	nt	nt	nt	117*
Cc1ccccc1N1C(=O)C(Cc2ccc(F)cc2)S/C1=C(\C#N)C(N)=O (stereo not given)	-6	-31*	-2	-12	-3	14
COc1ccc(N2C(=O)c3n[nH]c(C)c3C2c2ccc(F)cc2)cc1 (stereo not given)	nt	-32*	nt	-8	2	-12
C[C@H](CO)N1C[C@H](C)[C@@H](CN(C)Cc2ccc(C(F)(F)F)cc2)Oc2c(NC(=O)C3CCCCC3)cccc2C1=O	122*[16.7 µM]	2	nt	-1	nt	nt
Cc1cccc2cc(COC(=O)c3ccccc3)c(=O)[nH]c12	-1	nt	8	nt	nt	nt
C[C@]12c3[nH]c4ccc(Cl)cc4c3CCN1C(=O)[C@@H](CC(=O)NCc1ccco1)C[C@@H]2C(=O)N1CCOCC1	0	-23*	-12	-2	-2	-70
Cc1[nH]c2ccccc2c1/C=N/NC(=O)c1cccs1	nt	-24*	1	0	-2	-13
O=C(CN(Cc1ccccc1)S(=O)(=O)c1cccc(C(F)(F)F)c1)NC1CCCCC1	0	nt	-4	nt	-5	63*
COC(=O)[C@]12C[C@H](CC(=O)NCc3ccc(OC)c(OC)c3)C(=O)N(CCc3ccc(OC)c(OC)c3)C1=C[C@H](C(C)(C)C)O[C@@H]2C	nt	0	nt	2	15	58*
Cc1cccc(NS(=O)(=O)c2c(C(=O)N3CCCC3)c(C)n(C)c2C)c1	24	10	3	0	-4	-2
C[C@@H]1CN([C@@H](C)CO)C(=O)c2cc(N(C)C)ccc2O[C@H]1CN(C)C(=O)NC1CCCCC1	0[16.7 µM]	1	nt	4	nt	-22[16.7 µM]
COc1cc(/C=C2/SC(=S)N(Cc3ccccc3)C2=O)ccc1OS(C)(=O)=O	5	9	-7	1	11	22
C[C@@H]1CN([C@@H](C)CO)C(=O)c2cccc(NC(=O)C3CCCCC3)c2O[C@@H]1CN(C)Cc1ccc2c(c1)OCO2	-3[16.7 µM]	2	nt	-31	nt	nt
